System: E. coli BW25113 ΔtolC growth inhibition, OD615
Assay: growth inhibitors of E. coli tolC mutant, dose response, strain BW25113 ΔtolC::kan (AID 617)
Method in brief: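 Material: E. coli BW25113 ΔtolC::kan bacteria; input: inoculum from 1:1000-diluted 1.5 h subculture; medium: kanamycin-containing LB broth, 50 µg/mL; dosing: compounds in serially diluted dose-response series; incubation: 20 h exposure at 37 °C; measured by: absorbance at 615 nm; control set: chloramphenicol control, 30 µM final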

| SMILES | IC50 [µM] |
| --- | --- |
| c1ccc(-c2cccc(-c3ccccn3)n2)nc1 | 19.4 |
| CCC(Sc1nnnn1-c1ccccc1)C(=O)Nc1nc2ccccc2s1 (configuration not stated) | 5.44 |
| COc1ccc(C2c3sc(=O)[nH]c3SC3C4CCC(C4)C23)cc1 (configuration not stated) | 10 |
| O=C(Oc1ccccc1)c1cc2ccccc2o1 | 23.1 |
| O=C(COc1ccccc1)Nc1ccccc1N1CCCCC1 | 25.6 |
| Cc1ccsc1C(=O)Nc1nnc(-c2ccco2)o1 | 3.92 |
| Cc1ccccc1Cn1nc(C)c(NC(=O)c2noc3c2CC(C(C)(C)C)CC3)c1C (configuration not stated) | 9.29 |
| COc1ccccc1N1CCN(C(c2ccc(Cl)cc2)c2nnnn2C(C)(C)C)CC1 (configuration not stated) | 26.5 |
| CC(C)(C)c1ccc(OCC(=O)NCc2ccco2)c(Br)c1 | 14.6 |
| COC(=O)c1cccc(-n2nnnc2SCC(=O)Nc2nc3c(s2)CCCC3)c1 | 15.8 |
| CC(C)Sc1nc(NCc2ccco2)c2c3c(sc2n1)COC(C)(C)C3 | 20.6 |
| N#Cc1nc(-c2ccc(OCc3ccccc3)cc2)oc1NCCCn1ccnc1 | 6.08 |
| C=CCn1c(SCC(=O)Nc2ccc3c(c2)CCC3)nnc1-c1cccs1 | 53.8 |
| COc1ccc(-c2nnc(NC(=O)c3ccc(S(=O)(=O)N4CCc5ccccc5C4)cc3)o2)cc1 | 0.22 |
| O=C(O)C1CC=CCC1C(=O)Nc1ccc(S(=O)(=O)N2CCCc3ccccc32)cc1 (configuration not stated) | 8.93 |
| COc1ccc(CNC(=O)c2cc(-c3ccccc3OC)on2)cc1 | 56 |
| O=C(CC(=O)c1cc(Cl)ccc1O)c1ccccc1 | 8.34 |
| COc1ccccc1N1CCN(c2nc(C)nc3c2oc2ccccc23)CC1 | 11.4 |
| N#Cc1nc(COc2ccc(Br)cc2)oc1NCCCn1ccnc1 | 23.7 |
| CCn1c(N2CCN(C(=O)C34CC5CC(CC(C5)C3)C4)CC2)nc2ccccc21 | 17.2 |
| N=C(N)c1c(O)n(C2CCCCC2)c(=O)n(C2CCCCC2)c1=O | 5.79 |
| Cc1ccc2c(c1)c(C)c(C)n2CC(O)Cn1nc(C)c(Br)c1C (configuration not stated) | 11.8 |
| Nc1c(C(=O)NCCc2ccccc2)c2nc3ccccc3nc2n1CCN1CCOCC1 | 12.4 |

| SMILES | IC50 [µM] |
| --- | --- |
| Cc1ccc(Cl)cc1NC(=O)CC(O)(C(F)(F)F)C(F)(F)F | 3.77 |
| COc1ccc(CN(C(=O)CN2C(=O)C(C)Oc3ccccc32)C2CCCC2)c(OC)c1 (configuration not stated) | 28.1 |
| CC(C)Cc1cc(C(=O)Nc2cc(Br)ccc2O)no1 | 5.72 |
| N#CC1=C(SCC(=O)c2cc3ccccc3oc2=O)NC(=O)C(C#N)C12CCCC2 (configuration not stated) | 12.7 |
| CCCCn1c(=O)n(Cc2cccc(F)c2)c(=O)c2c1ncn2Cc1ccco1 | 14.8 |
| CCn1c(SCC(=O)OC2CCCCC2)nc2ccccc2c1=O | 11.8 |
| N#C/C(=C\c1cccs1)Sc1nc2ccccc2s1 | 9.02 |
| Cc1ccccc1OCCCN1C(=O)C(=O)c2cccc(C)c21 | 103 |
| CCOC(=O)c1cnc(-n2nc(C)cc2C)nc1Nc1ccc(N(C)C)cc1 | 13.7 |
| CCOC(=O)c1c(NS(=O)(=O)c2cccc(OC)c2)sc2c1CCC2 | 56.2 |
| Cn1c(NC(=O)c2ccccc2NC(=O)C(C)(C)C)nc2ccccc21 | 9.13 |
| CCOC(=O)C1CCCN(c2ncnc3c2cnn3-c2ccc(Cl)cc2)C1 (configuration not stated) | 9.92 |
| CCOC(=O)c1c(-c2ccc(OC)cc2)oc2ccc(OC(=O)N(C)C)cc12 | 12.9 |
| CN1/C(=C\C(=O)COc2ccc3c(c2)OCO3)C(C)(C)c2ccccc21 | 11.2 |
| CCOC(=O)c1cc2sccc2n1CC(=O)N1CCCc2ccccc21 | 15.1 |
| O=C(OC1CCc2ccccc2C1=O)c1ccccc1O (configuration not stated) | 27.7 |
| CCN(C(=O)c1cc2cc3ccc(C)cc3nc2o1)c1ccc(OC)cc1 | 19 |
| Fc1cccc(-c2cc3nc4c(c(N5CCOCC5)n3n2)CCCC4)c1 | 18.4 |
| O=C(CCNc1cc(Cl)cc(Cl)c1)c1ccco1 | 30.9 |
| O=C(c1cc(-c2ccccc2)on1)N1CCN(Cc2ccc3c(c2)OCO3)CC1 | 20.8 |
| Cc1oc2c(CN3CCOCC3)c(O)ccc2c(=O)c1-c1ccc(Br)cc1 | 2.83 |
| N#Cc1nc(COc2ccccc2F)oc1NCCc1ccccc1 | 16.7 |
| O=C(NC1CCCCC1)c1nc2c(nnn2Cc2ccccc2Cl)c(=O)[nH]1 | 6.11 |

| SMILES | IC50 [µM] |
| --- | --- |
| O=S(=O)(Nc1nnc(-c2ccccc2)s1)c1ccc(Cl)cc1 | 3.74 |
| O=C(Nc1nc2ccccc2n1CCOc1ccc(Cl)cc1)c1ccco1 | 25.2 |
| COc1ccc(-c2cnc(SCC(=O)Nc3cc(C)on3)n2Cc2ccco2)cc1 | 35.7 |
| Cc1cc(-c2ccco2)c(C#N)c2nc3ccccc3n12 | 9.09 |
| O=c1[nH]c(NCCCO)nc2c1C1(CCCC1)Cc1ccccc1-2 | 8.77 |
| COc1cc(Cc2cnc(N)nc2N)cc(OC)c1OC | 0.34 |
| COc1c(C)cc(Br)cc1C(=O)Nc1cccc(NC(=O)c2ccco2)c1 | 7.48 |
| Cc1ccc2oc(C(=O)NCc3ccc4c(c3)OCO4)c(C)c2c1 | 11.1 |
| O=C(Nc1nnc(-c2ccc(Cl)cc2)o1)c1ccccc1Br | 0.4 |
| COc1ccccc1-c1nnc(SC/C(O)=C(\C#N)c2nc3ccccc3[nH]2)n1C1CCCCC1 | 10.2 |
| COc1ccc(NC(=O)N2CCCC(c3nc(-c4ccc(C(C)C)cc4)no3)C2)cc1 (configuration not stated) | 16.9 |
| CN1CCCN(C(=O)Cc2c(Cl)cccc2Cl)c2nc3ccccc3nc21 | 13.1 |
| c1csc(-c2nc3nc4ccccc4nc3n2Cc2ccc3c(c2)OCO3)c1 | 9.62 |
| O=C(Nc1ccc(N2CCN(C(=O)c3ccco3)CC2)c(Cl)c1)c1cccs1 | 12.3 |
| CC(C)Cn1c(=O)c(C(=O)Nc2cnccn2)c(O)c2ccccc21 | 14 |
| O/N=C(\c1ccc(Cl)cc1)c1cc2ccccc2o1 | 5.7 |
| COc1ccc2nc(NC(=O)CSc3nnnn3C3CCCCC3)sc2c1 | 63.6 |
| O=C(CSc1nnc(Cc2cccs2)n1Cc1ccco1)Nc1ccc(Br)cc1 | 5.74 |
| CCCCCCOC(=O)C(C#N)c1nc2ccccc2nc1N1CCN(C)CC1 (configuration not stated) | 12.9 |
| CCOc1ccc(NS(=O)(=O)c2ccc3[nH]cc(C(=O)NC(C)CC)c(=O)c3c2)cc1 (configuration not stated) | 11.1 |
| CCc1nc2sc3ccccc3c(=O)c2c(=O)n1Cc1ccco1 | 17.1 |
| COc1ccc(Cl)cc1N(C)C(=O)CCc1nc(-c2ccc(C)cc2)no1 | 15.2 |
| CCC(Oc1ccccc1)C(=O)Nc1nnc(C(F)(F)F)s1 (configuration not stated) | 9.18 |

| SMILES | IC50 [µM] |
| --- | --- |
| O=S(=O)(N1CCCCC1)n1c(Cc2ccccc2)nc2ccccc21 | 6.89 |
| CCn1c(CNc2cccc(Cl)c2)nnc1SCC(=O)OC1CCCCC1 | 17.8 |
| COC(=O)c1ccccc1NC(=O)c1ccc2c(c1)OCCO2 | 21.9 |
| CCOC(=O)CCSc1nc2c(c(C(F)(F)F)c1C#N)CCC2 | 13.9 |
| COc1ccc(NS(=O)(=O)c2ccc3oc4ccccc4c3c2)cn1 | 5.62 |
| CCOC(=O)C1C(=O)C=C(c2ccc(OC)cc2)CC1c1ccco1 (configuration not stated) | 11.6 |
| CC(C)(C)n1nnnc1C(c1cccs1)N(Cc1ccccc1)Cc1cccnc1 (configuration not stated) | 8.37 |
| O=C(Nc1ncc(Br)s1)C(Cc1ccccc1)n1cccc1 (configuration not stated) | 3.21 |
| COc1cc2c(C#N)c(N3CCc4ccccc4C3)nc(N)c2c(N)n1 | 23.5 |
| Cc1cccc(NC(=O)CSc2nnc(-c3cc(C)n(-c4ccccc4)c3C)o2)c1C | 14 |
| CCc1nnc(NC(=O)c2cccc(C(=O)Nc3nnc(CC)s3)n2)s1 | 2.16 |
| Cc1ccc(C2C(S(C)(=O)=O)=C(O)C(=O)N2c2ccccc2)cc1 (configuration not stated) (tested in a mixture with another compound) | 4.81 |
| CC1CCCCC1n1c(=S)[nH]c2ccccc2c1=O (configuration not stated) | 5.91 |
| CC1=C(C(=O)OC2CCCC2)C(c2ccc(C)o2)C2=C(CC(c3cccs3)CC2=O)N1 (configuration not stated) | 11.2 |
| O=C(CSc1nc2ccccc2[nH]1)Nc1cc(C(F)(F)F)ccc1N1CCOCC1 | 5.96 |
| Cc1ccc(C)c(N2CCN(C(=O)c3ccc(NS(=O)(=O)c4c(C)noc4C)cc3)CC2)c1 | 13.6 |
| O=C(CSc1nnnn1C1CCCCC1)Nc1nc2c(s1)CCCC2 | 10.2 |
| COc1ccc(-n2cnc3cc(NCc4cccs4)ccc32)cc1 | 10.6 |
| COc1ccc(-n2c(Cc3cccn3C)nnc2SCC(=O)Nc2ccc(C)c(Cl)c2)cc1 | 14.4 |
| CC(C)Cc1cc(C(=O)Nc2sc3c(c2C#N)CCCC3)no1 | 8.44 |
| CCOC(=O)C1CCN(c2nc3cc(OC)ccc3cc2C#N)CC1 | 14.9 |
| Cc1cc(C)n(-c2nc(SCC(=O)N3CCCC3)c3c4c(sc3n2)CCCC4)n1 | 23.9 |
| Brc1ccc(CSc2nnc(-c3ccccn3)n2Cc2ccco2)cc1 | 9.85 |

| SMILES | IC50 [µM] |
| --- | --- |
| Cc1ccccc1OCCCCc1c(C)n[nH]c1C | 3.74 |
| CCn1c(=O)c2cc(C(=O)N3CCN(C(=O)c4ccco4)CC3)sc2c2ccccc21 | 6.29 |
| COC(=O)CNS(=O)(=O)c1ccc(Cc2ccc(S(=O)(=O)NCC(=O)OC)cc2)cc1 | 1.29 |
| c1ccc(N2CCN(c3ncnc4c3oc3ccccc34)CC2)cc1 | 40.5 |
| CCSc1nnc(NC(=O)c2ccccn2)s1 | 4.66 |
| CCCn1c(CN(Cc2ccccc2)Cc2ccccc2)nc2c1c(=O)n(C)c(=O)n2C | 7.19 |
| O=C(CN1CCN(c2nc(-c3ccc(F)cc3)cs2)CC1)NCc1ccc2c(c1)OCO2 | 11.1 |
| CSCCOC(=O)C1=C(C)NC(=O)CC1c1ccccc1Cl (configuration not stated) | 22.9 |
| COC(=O)c1[nH]c2cccc(OC)c2c1NC(=O)CN1CC2(C)CC1CC(C)(C)C2 (configuration not stated) | 38.8 |
| O=C(Nc1nc(-c2ccccc2)ns1)c1cccs1 | 28.4 |
| COc1ccc2nc3c(cc2c1)c(NC(=O)c1cccs1)nn3CC(C)C | 9.28 |
| O=C(Nc1nnc(-c2ccccc2)o1)c1ccc(Cl)cc1 | 0.17 |
| Cc1nn(-c2ccccc2)c(C)c1C(=O)Nc1nnc(-c2ccco2)o1 | 6.38 |
| Cc1cc2n(n1)C(c1ccc3c(c1)OCO3)Nc1c(C)cccc1-2 (configuration not stated) | 29.6 |
| Cc1cc(Cl)ccc1OCC(=O)Nc1ccccc1N1CCOCC1 | 8.64 |
| O=C(C1CC1)N1CCc2cc(S(=O)(=O)NCCC3=CCCCC3)ccc21 | 17.7 |
| Cc1cc(C)c(O)c(-c2cc(C(=O)Nc3ccc(S(=O)(=O)N4CCOCC4)cc3)[nH]n2)c1 | 6.03 |
| CCCOc1ccccc1C1CC(=O)Nc2cc3c(cc21)OCCO3 (configuration not stated) | 24.1 |
| CCOC(=O)c1cn(CC)c2cc(N3CCOCC3)c(F)cc2c1=O | 0.78 |
| CS(=O)(=O)N(Cc1nc2sc3c(c2c(=O)[nH]1)CCCC3)C1CCCCC1 | 8.1 |

Source: PubChem BioAssay AID617 (SRMLSC, 2007)
